Our source for the IC50 values is ChEMBL document CHEMBL1122045, “Synthesis and pharmacological evaluation of reduced diastereoisomeric and quaternary ammonium derivatives of calcium antagonistic (methylenedioxy)indenes on the isolated rat aorta” (J Med Chem, 1982).

For assay [1], the species on record is Rattus norvegicus. Briefly: Evaluated for its potency (IC 50) against potassium Chloride (KCl) (at a dose level of 40 mM) induced aortic contractions in male Sprague-Dawley rats. It counts as functional. The settings on record: Aorta. An outline of the steps: (§1)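 Thoracic aorta segments (2.5 cm) from male Sprague–Dawley rats (250–300 g) were equilibrated 1–1.5 h, then contracted with NE 1×10^-7 M or KCl 40 mM, final bath levels. Compound was added in rising concentrations, up to 30 min per step. Tension was taken as % of pre-drug control, fatigue-adjusted. Per-tissue probit transform with linear regression gave IC50.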

Assay [2] is filed under the species Rattus norvegicus. Briefly: Evaluated for its potency against norepinephrine (NE) (at a dose level of 10 E-7 M) induced aortic contractions in male Sprague-Dawley rats. In kind it is functional. The settings on record: Aorta. Put shortly:
as §1

By IC50 is commonly meant the concentration that inhibits the measured activity by half. Take `CCCC[C@@H]1Cc2cc3c(cc2[C@@H]1[N+](C)(C)C)OCO3`: the IC50 in the assay listed under Rattus norvegicus [1] is 175 µM; in the assay listed under Rattus norvegicus [2], 281 µM.
With `CCCCC1=Cc2cc3c(cc2C1[N+](C)(C)C)OCO3` (stereo not given), the IC50 came to 169 µM in the assay filed under Rattus norvegicus [1] and 128 µM in the assay filed under Rattus norvegicus [2].
For the molecule `CCCC[C@@H]1Cc2cc3c(cc2[C@H]1N(C)C)OCO3`, the IC50 in the assay listed under Rattus norvegicus [1] was found to be 31.1 µM; in the assay filed under Rattus norvegicus [2] it was 151 µM.
As for `CCCCC1=Cc2cc3c(cc2C1N(C)C)OCO3` (stereo not given), the IC50 in the assay filed under Rattus norvegicus [1] is 20.3 µM; in the assay listed under Rattus norvegicus [2], 74.1 µM.
The matching figures for `CCCC[C@@H]1Cc2cc3c(cc2[C@@H]1N(C)C)OCO3`: 17.4 µM and 37.9 µM.
Regarding `CCC[C@@H]1Cc2cc3c(cc2[C@@H]1[N+](C)(C)C)OCO3`, the half-inhibitory concentration (IC50) in the assay listed under Rattus norvegicus [1] was determined as 871 µM; in the assay filed under Rattus norvegicus [2], 1020 µM.
For `CCCC1=Cc2cc3c(cc2C1[N+](C)(C)C)OCO3` (stereo not given), in that order: 547 µM and 382 µM.
For `CCCC1=Cc2cc3c(cc2C1N(C)C)OCO3` (stereo not given), in that order: 21.4 µM and 78.2 µM.
As to `CCC[C@@H]1Cc2cc3c(cc2[C@@H]1N(C)C)OCO3`, the results for the IC50 in the assay listed under Rattus norvegicus [1] and in the assay filed under Rattus norvegicus [2] were 30 µM and 59.4 µM, respectively.
With `CCC[C@@H]1Cc2cc3c(cc2[C@H]1N(C)C)OCO3`, the results for the concentration for half-maximal inhibition (IC50) in the assay filed under Rattus norvegicus [1] and in the assay filed under Rattus norvegicus [2] were 98.9 µM and 383 µM, respectively.
